Source: ChEMBL document CHEMBL5715941, “AZD1152, a selective inhibitor of Aurora B kinase, inhibits human tumor xenograft growth by inducing apoptosis” (Clin Cancer Res, 2007)

Columns and labels:
[1] = test system: HL-60; assay: Antitumor activity against human HL-60 cells xenografted in immunodeficient athymic mouse assessed as inhibition of tumor growth at 75 mg/kg, ip administered twice daily for 13 days relative to control; format: functional, organism-based; settings: time 13.0 day
[2] = Toxicity in athymic nude rat xenografted with human SW620 cells assessed as maximal body weight loss at 25 mg/kg/day, iv for 24 h following 4 days; format: organism-based, SW-620; settings: in vivo, 96 h, time 4 day
Summary of the method: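 Male nude rats bearing SW620 xenografts received vehicle or AZD1152 at 25 mg/kg/d i.v. once daily for 4 consecutive days. Body weight was tracked, with maximal loss taken relative to vehicle-treated animals.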

[3] = test system: HL-60; assay: Antitumor activity against human HL-60 cells xenografted in immunodeficient athymic mouse assessed as inhibition of tumor growth at 45 mg/kg, iv administered twice daily for 5 days relative to control; format: functional; settings: HL-60, 120 h, time 5 day

SMILES: Cc1cc(Nc2cc(N3CCN(C)CC3)nc(Sc3ccc(NC(=O)C4CC4)cc3)n2)n[nH]1
- inhibition [1]: 98%

SMILES: CCN(CCCOc1ccc2c(Nc3cc(CC(=O)Nc4cccc(F)c4)n[nH]3)ncnc2c1)CCOP(=O)(O)O [BARASERTIB]
- Activity [2]: 5%

SMILES: CCc1cccc(CC)c1NC(=O)N1Cc2[nH]nc(NC(=O)c3ccc(N4CCN(C)CC4)cc3)c2C1 [PHA-680632]
- inhibition in vivo at 45 mg/kg [3]: 85%
